Experimental findings from ChEMBL document CHEMBL1681637, “Synthesis and antitubercular activity of monocyclic nitroimidazoles: insights from econazole” (Bioorg Med Chem Lett, 2011) are described below.

In brackets after ≈: the same amount, converted by molar mass.

The first assay has as its system Mycobacterium tuberculosis. Nature of the assay: Antitubercular activity against multidrug-resistant Mycobacterium tuberculosis H37Rv after 7 days by alamar blue assay. The format is functional. The settings on record: 168 h. Background: Resazurin is reduced to fluorescent resorufin, in cell work by metabolically active cells.
For orientation: MIC means the lowest concentration found to suppress growth. A lower MIC goes with inhibition by little substance. Turning to `O=[N+]([O-])c1cn(CC(O)c2ccc(Cl)cc2)c(Br)n1` (racemic), the minimum inhibitory concentration (MIC) amounted to 64 µg/mL (≈ 185 µM).
On the same count and under the same terms, the value for `O=[N+]([O-])c1cn(CC(O)c2ccc(Cl)cc2Cl)cn1` (racemic) was 32 µg/mL (≈ 106 µM); that for `Cc1nc([N+](=O)[O-])cn1CC(O)c1ccc(Cl)cc1Cl` (racemic) was greater than 256 µg/mL; that for `O=[N+]([O-])c1cn(CC(O)c2ccc(Cl)cc2Cl)c(Br)n1` (racemic) was 2 µg/mL (≈ 5.25 µM).
In the case of `O=[N+]([O-])c1cn(CC(O)c2ccc(F)cc2F)cn1` (racemic), it took 256 µg/mL (≈ 951 µM) to inhibit growth (MIC). This MIC lies about 130-fold higher than the previous one.
The same measure, in the same setting: the value for `O=[N+]([O-])c1cn(CC(O)c2ccc(F)cc2F)c(Br)n1` (racemic) was 64 µg/mL (≈ 184 µM).
On the same count and under the same terms, the value for `O=[N+]([O-])c1cn(CC(O)c2ccc(F)cc2)c(Br)n1` (racemic) was 128 µg/mL (≈ 388 µM); that for `O=[N+]([O-])c1ccc(C(O)Cn2cc([N+](=O)[O-])nc2Br)cc1` (racemic) was 64 µg/mL (≈ 179 µM).
Compound `O=[N+]([O-])c1cn(CC(O)c2ccc(-c3ccccc3)cc2)c(Br)n1` (racemic) displayed an MIC greater than 256 µg/mL.
On the same count and under the same terms, for `O=[N+]([O-])c1cn(CC(O)c2ccccc2)c(Br)n1` (racemic) the value was 32 µg/mL (≈ 103 µM); for `Cc1ccc(C(O)Cn2cc([N+](=O)[O-])nc2Br)c(C)c1` (racemic), 128 µg/mL (≈ 376 µM).
On the same count and under the same terms, for `O=[N+]([O-])c1cn(CC(OCc2ccc(Cl)cc2)c2ccc(Cl)cc2Cl)cn1` (racemic) the value was greater than 256 µg/mL; for `Cc1nc([N+](=O)[O-])cn1CC(OCc1ccc(Cl)cc1)c1ccc(Cl)cc1Cl` (racemic), greater than 256 µg/mL.
On the same count and under the same terms, the value for `O=[N+]([O-])c1cn(CC(OCc2ccc(Cl)cc2)c2ccc(Cl)cc2Cl)c(Br)n1` (racemic) was greater than 256 µg/mL; that for `O=[N+]([O-])c1cn(CC(OCc2ccc(Cl)cc2)c2ccc(F)cc2F)cn1` (racemic) was greater than 256 µg/mL; that for `O=[N+]([O-])c1cn(CC(OCc2ccc(Cl)cc2)c2ccc(F)cc2F)c(Br)n1` (racemic) was greater than 256 µg/mL.
For the compound `O=[N+]([O-])c1cn(CC(OCc2ccccc2F)c2ccc(Cl)cc2Cl)cn1` (racemic), the MIC was greater than 256 µg/mL.
The same measure, in the same setting: for `O=[N+]([O-])c1cn(CC(OCc2ccc(F)cc2)c2ccc(Cl)cc2Cl)cn1` (racemic) the value was greater than 256 µg/mL.
On the same count and under the same terms, for `O=[N+]([O-])c1cn(CC(OCc2ccccc2F)c2ccc(Cl)cc2Cl)c(Br)n1` (racemic) the value was greater than 256 µg/mL.
Still for that read-out and setting: the value for `O=[N+]([O-])c1cn(CC(OCc2ccc(F)cc2)c2ccc(Cl)cc2Cl)c(Br)n1` (racemic) was greater than 256 µg/mL; that for `O=[N+]([O-])c1cn(CC(OCc2ccc(F)cc2F)c2ccc(Cl)cc2Cl)cn1` (racemic) was greater than 256 µg/mL.
Regarding `O=[N+]([O-])c1cn(CC(OCc2cc(F)ccc2F)c2ccc(Cl)cc2Cl)cn1` (racemic), the MIC is greater than 256 µg/mL.
The same measure, in the same setting: the value for `O=[N+]([O-])c1cn(CC(OCc2ccc(OC(F)(F)F)cc2)c2ccc(Cl)cc2Cl)cn1` (racemic) was greater than 256 µg/mL.
Still for that read-out and setting: for `O=[N+]([O-])c1cn(CC(OCc2cc(F)cc(F)c2)c2ccc(Cl)cc2Cl)cn1` (racemic) the value was greater than 256 µg/mL; for `O=[N+]([O-])c1cn(CC(OCc2cc(F)cc(F)c2)c2ccc(Cl)cc2Cl)c(Br)n1` (racemic), greater than 256 µg/mL.
On the same count and under the same terms, the value for `O=[N+]([O-])c1cn(CC(OCc2ccc(F)cc2)c2ccc(F)cc2F)cn1` (racemic) was greater than 256 µg/mL; that for `O=[N+]([O-])c1cn(CC(OCc2ccc(OC(F)(F)F)cc2)c2ccc(F)cc2F)cn1` (racemic) was greater than 256 µg/mL; that for `O=[N+]([O-])c1cn(CC(OCc2cc(F)cc(F)c2)c2ccc(F)cc2F)cn1` (racemic) was greater than 256 µg/mL.
In turn, `COc1nc([N+](=O)[O-])cn1CC(O)c1ccc(Cl)cc1Cl` (racemic) displayed a minimum inhibitory concentration (MIC) of 0.5 µg/mL (≈ 1.51 µM).
On the same count and under the same terms, the value for `COc1nc([N+](=O)[O-])cn1CC(O)c1ccc(F)cc1F` (racemic) was 4 µg/mL (≈ 13.4 µM); that for `COc1nc([N+](=O)[O-])cn1CC(O)c1ccc(F)cc1` (racemic) was 16 µg/mL (≈ 56.9 µM).
`COc1nc([N+](=O)[O-])cn1CC(O)c1ccc(Cl)cc1` (racemic) showed an MIC of 16 µg/mL (≈ 53.7 µM).
On the same count and under the same terms, the value for `COc1nc([N+](=O)[O-])cn1CC(O)c1ccc([N+](=O)[O-])cc1` (racemic) was 16 µg/mL (≈ 51.9 µM); that for `COc1nc([N+](=O)[O-])cn1CC(O)c1ccc(-c2ccccc2)cc1` (racemic) was 0.5 µg/mL (≈ 1.47 µM); that for `CSc1nc([N+](=O)[O-])cn1CC(O)c1ccc(Cl)cc1Cl` (racemic) was 16 µg/mL (≈ 45.9 µM).
With `COc1nc([N+](=O)[O-])cn1CC(O)c1ccccc1` (racemic), 8 µg/mL (≈ 30.4 µM) was the least that counted as inhibitory (MIC).
Still for that read-out and setting: the value for `COc1nc([N+](=O)[O-])cn1CC(O)c1ccc(C)cc1C` (racemic) was 16 µg/mL (≈ 54.9 µM).
With `COc1nc([N+](=O)[O-])cn1CC(OCc1ccc(Cl)cc1)c1ccc(Cl)cc1Cl` (racemic), the minimum inhibitory concentration (MIC) was greater than 256 µg/mL.
The same measure, in the same setting: for `CSc1nc([N+](=O)[O-])cn1CC(OCc1ccc(F)cc1)c1ccc(Cl)cc1Cl` (racemic) the value was greater than 256 µg/mL; for `COc1nc([N+](=O)[O-])cn1CC(OCc1ccc(OC(F)(F)F)cc1)c1ccc(Cl)cc1Cl` (racemic), greater than 256 µg/mL; for `COc1nc([N+](=O)[O-])cn1CC(OCc1ccc(Cl)cc1)c1ccc(F)cc1F` (racemic), greater than 16 µg/mL.
In turn, `COc1nc([N+](=O)[O-])cn1CC(OCc1ccc(F)cc1)c1ccc(F)cc1F` (racemic) gave a minimum inhibitory concentration (MIC) greater than 32 µg/mL.
The same measure, in the same setting: for `COc1nc([N+](=O)[O-])cn1CC(OCc1ccc(OC(F)(F)F)cc1)c1ccc(F)cc1F` (racemic) the value was greater than 256 µg/mL; for `COc1nc([N+](=O)[O-])cn1CC(OCc1cc(F)cc(F)c1)c1ccc(Cl)cc1Cl` (racemic), greater than 256 µg/mL.
Regarding `COc1nc([N+](=O)[O-])cn1CC(OCc1ccc(F)cc1)c1ccc(Cl)cc1Cl` (racemic), the MIC was greater than 256 µg/mL.
In turn, `CSc1nc([N+](=O)[O-])cn1CC(OCc1ccc(Cl)cc1)c1ccc(Cl)cc1Cl` (racemic) displayed an MIC greater than 256 µg/mL.
`CSc1nc([N+](=O)[O-])cn1CC(OCc1cc(F)cc(F)c1)c1ccc(Cl)cc1Cl` (racemic) showed an MIC greater than 256 µg/mL.
In turn, `CSc1nc([N+](=O)[O-])cn1CC(OCc1ccc(Cl)cc1)c1ccc(F)cc1F` (racemic) showed an MIC greater than 256 µg/mL.
The same measure, in the same setting: for `Clc1ccc(COC(Cn2ccnc2)c2ccc(Cl)cc2Cl)cc1` (stereo not given) [ECONAZOLE] the value was 16 µg/mL (≈ 41.9 µM).
Compound `O=[N+]([O-])c1cn2c(n1)OC[C@@H](OCc1ccc(OC(F)(F)F)cc1)C2` [PRETOMANID] gave an MIC of 0.13 µg/mL (≈ 0.362 µM).

The next assay deals with Mycobacterium tuberculosis. The assay can be described thus: Antitubercular activity against multidrug-resistant Mycobacterium tuberculosis H37Rv under anaerobic condition after 7 days by GFP reporter gene assay. The format is functional. The conditions noted are these: 168 h. In short, it runs like this:
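GFP-expressing Mtb H37Rv, made non-replicating by the Wayne hypoxia model, was added to 2-fold DMSO serial compound dilutions inside an anaerobic chamber. Plates were held at 37 °C for 7 days under anaerobiosis, then diluted 10-fold into fresh medium and outgrown for 2 days. Fluorescence was read at ex 485/em 520 nm. MIC was the lowest concentration giving 80% fluorescence inhibition versus bacteria-only wells.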
In turn, `O=[N+]([O-])c1cn(CC(O)c2ccc(Cl)cc2Cl)c(Br)n1` (racemic) showed a minimum inhibitory concentration (MIC) of 8 µg/mL (≈ 21 µM).
For the compound `COc1nc([N+](=O)[O-])cn1CC(O)c1ccc(Cl)cc1Cl` (racemic), the MIC was determined as 4 µg/mL (≈ 12 µM).
Same read-out and setting: for `COc1nc([N+](=O)[O-])cn1CC(O)c1ccc(F)cc1F` (racemic) the value was 4 µg/mL (≈ 13.4 µM).
Same read-out and setting: the value for `COc1nc([N+](=O)[O-])cn1CC(O)c1ccc(-c2ccccc2)cc1` (racemic) was 1 µg/mL (≈ 2.95 µM).
Same read-out and setting: for `O=[N+]([O-])c1cn2c(n1)OC[C@@H](OCc1ccc(OC(F)(F)F)cc1)C2` [PRETOMANID] the value was 2 µg/mL (≈ 5.57 µM).
